From BindingDB's records for doi:10.1021/jm00012a002 (Tosoh, 1995)

How the values were obtained:
[1] = molecular target: HIV-1 RT (reverse transcriptase); assay: Inhibitory effect on HIV-1 RT activity using template primer,poly (rA)-oligo (dT)
Procedure, shortened: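 Recombinant HIV-1 reverse transcriptase with poly(rA)-oligo(dT) as template-primer; IC50 is the 50% inhibition concentration, given as the mean of at least two separate experiments.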

[2] = Inhibitory effect on HIV-1 RT activity using template primer,poly (rC)-oligo (dG)

Structure (SMILES)	IC50 [1]	IC50 [2]
CC(=O)c1ccc(C)cc1N[C@H](C(N)=O)c1c(Cl)cccc1Cl	16 µM	–
CCCCN(C)C(=O)Oc1nsnc1-c1c(Cl)cccc1Cl [Butyl-methyl-carbamic acid 4-(2,6-dichloro-phenyl)-[1,2,5]thiadiazol-3-yl ester]	12 µM	–
CCN(C)C(=O)Oc1nsnc1-c1c(Cl)cccc1Cl [Ethyl-methyl-carbamic acid 4-(2,6-dichloro-phenyl)-[1,2,5]thiadiazol-3-yl ester]	3.4 µM	0.3 µM
CCCN(C)C(=O)Oc1nsnc1-c1c(Cl)cccc1Cl [Methyl-propyl-carbamic acid 4-(2,6-dichloro-phenyl)-[1,2,5]thiadiazol-3-yl ester]	5.8 µM	0.8 µM
